The RNAGym collection of RNA variant scans (doi:10.1126/science.aae0568)
Variants at the floor of the assay were thinned out.

B1: tRNA (parent)
chain: GUUCCGUUGGCGUAAUGGUAACGCGUCUCCCUCCUAAGGAGAAGACUGCGGGUUCGAGUCCCGUACGGAACG

Variants of: B1
Assay: yeast fitness relative to wild type (ratio to wild type); higher = fitter; tRNA-Arg(CCU), competitive growth, 37 C, YPD
How it was run: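 Start and end populations of a pooled competition were compared by 100-nucleotide paired-end sequencing of gene amplicons. The Saccharomyces cerevisiae strains carried tRNA-Arg(CCU) gene variants at the native genomic locus, synthesised with a 3% per-site mutation rate at 69 sites, and competed in YPD at 37°C for 24 hours in six parallel replicates. Darwinian fitness relative to wild type was based on the change in genotype frequencies. Genotypes required ≥ 100 starting reads, and estimates < 0.5 were set to 0.5.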

GUCCCGUUGGCGUACUGGUAACGCGUCUCCCUCCUAAGGAGAGGAGUGCGGGUUCGAGUCCCGUAGGGGACG and GUCCCGUUGGCGUAGUGGUAACGCGUCUCACUCCUAAGGAGAAGACUGCGGGUUCGGGUCCCGUACGGAACG cannot be ordered by yeast fitness: at most 0.5 for the first, at most 0.5 for the second.

Going from GUCCCGUUGGCGUAAUGGUAACGCGUCUCCCUCCUAAGGGGAAGACUGCGGGUUCGAGUCCCGUACGGAACG to GUCCCGUUGGCGUAAUGGUAACGCGUCUCCCUCCUAAGGCGAAGACUGCGGGUUCGAGUCCCGUACGGAACG, the yeast fitness rises from 0.929 to 0.935.

First: GUCCCGUUGGCGUAGUGGUAACACGUCUCCCUCCUAAGGAGAAGACUGCGGGUUCGAGUUCCGUACGCAACG
Second: GUCCCGUUGGCGUAAUGGUAGCGCGUCUCCCCCCUAAGGAGAUGACUGCGGGUUCGAGUCCCGUACGGAACG
The yeast fitness of the first is lower: at most 0.5 for the first, 0.722 for the second.

GUCCCGUUGGCGUAAUGGUUACGCGUCUCCCUCCUAAGGAGAAGACUGCGGCUUCGAGUCCCGUACGGAACG and GUCCCGUUGGCGUAGUGGUAACGCCUCUCCCUCCUAAGGAGAAGACUGCGGGUUCGAGUCCCGUAGGGAACG cannot be ordered by yeast fitness: at most 0.5 for the first, at most 0.5 for the second.

First: GUCCCGUUGGCGUAAUGGUAGCGCGUCUCCCUCCUAAGGAGAAGACUGCGGGUUCGAGUCCCGUACGGAACG
Second: GUCCCGUUGGCGUAGUGGUAACGCGUCUCCCUCCUAAGGAGAAGACUGCGGGUUCGAGUCCCGUACGGAACG
The yeast fitness of the first is lower: 0.962 for the first, 1.03 for the second.

GUCCCGUUGGCGUAAUGGUGACGCGUCUCCCUCCUAAGGAGAAGACUGCGGGUUCGAGUCCCGAGCGGAACG and GUCCCGUUGGCGUAUUGGUAACGCGUCUCCCUCUUAAGGAGAGGACUGUGGGUUCGAGUCCCGUACGGAACG cannot be ordered by yeast fitness: at most 0.5 for the first, at most 0.5 for the second.

Compared with GUCCCGUUGGCGUAAUGGUAACGCGUCUCCCUCCUAAGGCGAAGCCUGCGGGUUCGAGUCCCGUACGGAACG, GUCCCGUUGGCGUAAUGGUUACGUGUCUCACUCCUAAGGAGAAGACUGCGGGUUCGAGUCCCGUACGGAACG is higher in yeast fitness: 0.502 for the first, 0.656 for the second.

Going from GUCCCGUUGGCGUAAUGGUUACGCGUCUCACUCCUAAGGAGAAGACUGCGGGUUCGAGUCCCGUACGGAACG to GUCCCGUUGGCGUAAUGGUGACGUGUCUCCCUCCUAAAGAGAAGACUGCGGGUUCGACUCCCGUACGGAACG, the yeast fitness falls from 0.568 to at most 0.5.

Going from GUCCCGUUGGCGUAGUGGUAACGCGUCUCCCUCCUAAGGAGAAGACUGGGGGUUCGAGUCCCGUACGGAACG to GUCCCGUUGGCGUAAUGGUUACGCGUCUCCCUCCUAAGGAGAAGACUGCGGGUUCGAGUCCCGUACGGGACG, the yeast fitness rises from 0.556 to 0.612.

First: GUCCCGUUGGCGUAAUGGUGACGCGUCUCCCUCCUAAGGAGAAGACUGCGGGUUCGAGACCCGUACGGAACG
Second: GUCCCGUUGGCGUAAUGGUAACGCGUCUCCCUCCUAAGGUGAAGACUGAGGGUUCGAGUCCCGUACGGAACG
The yeast fitness of the first is higher: 0.684 for the first, 0.577 for the second.

Compared with GUCCCGUUGGCGUAAUGGUAACGCGUCUCCCUCCUACGGAGAAGACUGUGGGUUCGAGUCCCGUACGGAACG, GUCCCGUUGGCGUAAUGGUAACGCGUCUCCCUCCUAAGGAGUAGACUGCGGGUUCGAGUCGCGUACGGAACG is lower in yeast fitness: 0.681 for the first, 0.66 for the second.

GUCCCGUUGGCGUAAUGGUAACGCGUCUCCCUCCUAAGGGGAAGACUGCGGGUUCGAGUCCUGUUCGGAACG and GUCCCGUUGGCGUAAUGGUAGCGCGUCUCCCUCCUAAGGAGAAGAAUGCGGGUUCAAGUCCCGUACGGAACG cannot be ordered by yeast fitness: at most 0.5 for the first, at most 0.5 for the second.

Going from GUCCCGUUGGCGUAAUGGUGACGCGUCUCCCUCCUAAGGAGAAGACUGCGGGUUCGUGUCCCGUACGGAACG to GUCCCGUUGGCGUUAUGGUAACGCGUCUCCCUCCUAAGGAGAAGACUGCGGGUUCGAGUCCCGUCCGGAACG, the yeast fitness falls from 0.597 to at most 0.5.

First: GUCCCGUUGGCGUAAUGGUAACGCGUCUCCCUCCUAAGGUGAAGACUGCGGGUUCGAGUCCCAUGCGGAACG
Second: GUCCCGUUGGCGUAGUGGUAACGCGUCUCACUCCUAAGGAGAAGACUGCGGGUUCGAGUCCCGUACGGAACG
The yeast fitness of the first is lower: 0.549 for the first, 0.564 for the second.

GUCCCGUUGGCGUACUGGUAACGCGUCUCCCUCGUAAGGAGAAGACAGCGGGUUUGAGUCCCGUACGUAACG and GUCCCGUUGGCGUAAUGGUAACGCGUCUCCCUCCUAAGGCGAAGGAUGCGGGUUCGAGUCCCGUACGGAACG cannot be ordered by yeast fitness: at most 0.5 for the first, at most 0.5 for the second.

Compared with GUCCCGUUGGCGUAAUGGUAACGCGUCUCCCUCCUUAGGAGAAGACUGCGGGUUCGAGUCCCGUACGGAACG, GUCCCGUUGGCGUAAUGGUACCGCGUCUCCCUCCUAAGGAGAAGACUGCGGGUUCGAGUCCCGUCCGGAACG is lower in yeast fitness: 0.656 for the first, at most 0.5 for the second.

Compared with GUCCCGUUGGCGUUAUGGUAACGCGUCUCCCUCCUAUGGAGAAGACUGCGGGUUCGAGUACCGUACGGAACG, GUCCCGUUGGCGUAAUGGUAACGCGUCUCCCUCCUAAGGCGAAGACUGCGGGUUCGAGUCGCGUACGGAACG is lower in yeast fitness: 0.586 for the first, 0.576 for the second.

Compared with GUCCCGUUGGCGUAAUGGUAGCGCGUCUCCCUGGUAAGGAGAAGACUGCGGGUUCGAGUCCCGUACGGAACG, GUCCCGUUGGCGUAAUGGUAACGCGUCUCCCUCCUACGGAGAAGACUGCGGGUUCGAGUCCGGUACGGAACG is higher in yeast fitness: at most 0.5 for the first, 0.548 for the second.

First: GUCCCGUUGGCGUAAUGGUAACGCGUCUCCCUCCUAUGGAGAAGACUGCGGAUUCGCGUACCGUACGGAACG
Second: GUCCCGUUGGCGUAAUGGUAACGCGUCUCCCUCCUACGGAGAAGACUGCGGGUUCGAGUCCCGUACGGAACG
The yeast fitness of the first is lower: at most 0.5 for the first, 0.82 for the second.

Going from GUCCCGUUGGCGUAAUGGUAACGCGUCUCCCUCCUACGGAGAAGACUGCGGGUUCGAGUCCCGUACGGAUCG to GUCCCGUUGGCGUAAUGGUAACGCGUCUCCCUCCUACGGAGAAGACUGCGGGUUCGAGUCCCGUACGGAGCG, the yeast fitness falls from 0.683 to 0.555.

Going from GUCCCGUUGGCGUAUUGGUAACGCGUCUCCCUCUUAAGGAGAGGACUGCGGGUUCGAGUCCCGUACGAUACG to GUCCCGUUGGCGUAUUGGUAACGCGUCUCCCUCUUAAGGAGAGGACUGCGGGUUCGAGUCCCGUACGGAACG, the yeast fitness rises from at most 0.5 to 0.545.

Compared with GUCCCGUUGGCGUAAUGGUAACGCGUCUCCCUCCUACGGAGAAGACUGCGGGUUCGAGUCCCGAACGGAACG, GUCCCGUUGGCGUAAUGGUAACGCGUCUCCCUCCUUAGAAGAAGACUGCGGGUUCGAGUCCCGUACGGAACG is lower in yeast fitness: 0.598 for the first, at most 0.5 for the second.

Compared with GUCCCGUUGGCGUAAUGGUAGCGCGUCUCCCUCCUAAGGAGAUGACUGCGGGUUCGAGUCCCGUCCGCAACG, GUCCCGUUGGCGUAAUGGUAACGCGUCUCCCUCCUAAGGAGACGACUGCGGGUUCGAGUCUCGUACGGAACG is higher in yeast fitness: at most 0.5 for the first, 0.707 for the second.

Compared with GUCCCGUUGGCGUAAUGGUAACGCGUCUCCCUCCUAAGGAGACGACUGCGGGUUCGAGUCACGUACGGAACG, GUCCCGUUGGCGUAAUGGUAACGCGUCUCCCUCCUAAGGAGUAGUCUGCGGGUUCGAGUCCCGCACGGAACG is higher in yeast fitness: 0.612 for the first, 0.885 for the second.

Going from GUCCCGUUGGCGUAAUGGUAGCGCGUCUCCCUCCUAAGGAGAAGACUGUGGGUUCGAGUCCCGUACGGAACG to GUCCCGUUGGCGUAAUGGUAGCGCGUCUCCCUCCUAAGGAGAACACUGCGGGUUCGAGUCCCCUACGGAACG, the yeast fitness falls from 1.02 to at most 0.5.

First: GUCCCGUUGGCGUAUUGGUAACGCGUCUCCCUCUUAAGGAGAGGACUGCGGGUCCGAGUCCCGUACGGAACG
Second: GUCCCGUUGGCGUAAUGGUAGCGCGUCUCCCUCCUAAGGAGAUGACUGCGGGUUCGAGUCCCGUACGGAACG
The yeast fitness of the first is lower: at most 0.5 for the first, 0.989 for the second.

Compared with GUCCCGUUGGCGUAAUGGUUACGCGUCUCUCUCCUAGGGAGAAGACUGCGGGUUCGAGUCCCGUACGGACCG, GUCCCGUUGGCGUAAUGGUAUCGCGUCUCCCUCCUAAGGAGAAGACUGCGGGUUCGAGUCCCGUACCGAACG is lower in yeast fitness: 0.708 for the first, at most 0.5 for the second.

Compared with GUCCCGUUGGCGUAAUGGUCACGCGUCUCCCUCCUAAGGAGAAGAUUGCGGGUUCGAGUUUCGUACGGAACG, GUCCCGUUGGCGUAAUGGUCACCCGUCUCCCUCCUAAGGAGAAGACUGCGGGUUCCAGUCCCGUACGGAACG is lower in yeast fitness: 0.759 for the first, at most 0.5 for the second.

GUCCCGUUGGCGUACUGGUAACGCGUCUCCCUCCUAAGGAGAAGACUGCGCGUUCGAGUCACGUACGGAACG and GUCCCGUUGGCGUAAUGGUCACCCGUCUCCCUCCUAAGGAGAAGACUGCGGGUUCCAGUCCCGUCCGAAACG cannot be ordered by yeast fitness: at most 0.5 for the first, at most 0.5 for the second.

Going from GUCCCGUUGGCGUACUCGUAACGAGUCUCCUUCCCAAGGAGAAGACUGCGGGUUCGAGUCCCGUACGCAACG to GUCCCGUUGGCGUAAUGGUAACGCGUCUCCCUCCUAAGGAGCAGACUGCGGGUUCGAGUCCCGUUCGGAACG, the yeast fitness rises from at most 0.5 to 0.651.

Compared with GUCCCGUUGGCGUAAUGGUAACGCGUCUCCCUCCUAAGGGGAAGAAUGCGGGCUCGAGUCCCGUACGGAACG, GUCCCGUUGGCGUAAUGGUAACGCGUCUCCCUCCUACAGAGAAGACUGCGGAUUCGAGUCCCAUACGGAACG is lower in yeast fitness: 0.663 for the first, at most 0.5 for the second.

Going from GUCCCGUUGGCGUAAUGGUAGCGCGUAUCCCUCCUUAGGGGAAGACUGCGGGUUCGAGUCCCGUACGGAACG to GUCCCGUUGGCGUAAUGGUAACGCGUCUCCCUCCUAAGGAGGAGACUGCGGGUUCGAGUCCCGUACGGAACG, the yeast fitness rises from at most 0.5 to 0.883.

Compared with GUCCCGUUGGCGUAAUGGUAACGCGUCUCCCUCCUAAGGAGCAGACUGCGGGUUCGAGUCCCGUACGGAACG, GUCCCGUUGGCGUAAUGGUAACGCGUCUCCCUCCUAAGGAGUAGACUGCGGGUUCGAGUCCCGUACGGAACG is higher in yeast fitness: 0.85 for the first, 0.9 for the second.

First: GUCCCGUUGGCGUAAUGGUUACGCGUCUCCCUCCUAAGGAGAAGACUGCGGGUUCGAGUCCCGAACGGAACG
Second: GUCCCGUUGGCGUAAUGGUAGCGCGUCUCCCUCCUAAAGAGAAGACUGCGGGUUCAAGUCCCGUACGGAACG
The yeast fitness of the first is higher: 0.594 for the first, at most 0.5 for the second.

GUCCCGUUGGCGUAAUGGUGACGCGUCUGCCUCCUAAGGAGAAGACUGCGGGUUUGAGUCCCGUACGGAACG and GUCCCGUUGGCGUAAUGGUAACGCGUCUCCCUCCUAUGGAGAAGACUGCGGAUUCGAGUCCCGUACGGAACG cannot be ordered by yeast fitness: at most 0.5 for the first, at most 0.5 for the second.

Going from GUCCCGUUGGCGUAAUGGUAGCGCGUCUCCCUCCUAAGGAGAAGAGUGCAGGUUCGAGUCCCGUACGGAACG to GUCCCGUUGGCGUAAUGGUAACGCGUCUCCCUCCUAAGGUGAAGACUGCGGGUUCGAAUCCCGUACGGCACG, the yeast fitness rises from at most 0.5 to 0.656.

Going from GUCCCGUUGGCGUAAUGGUUACGCGUCUCCCUCCUAAGGAGAAGACUGCGGGUUCGAGUCCCGUACGGAACG to GUCCCGUUGGCGUAAUGGUAACGCGUCUCCCUCCUAAGGGGAAGAAUGCGGGUUCGAGUCCCGUACGGAACG, the yeast fitness rises from 0.866 to 0.966.

For GUCCCGUUGGCGUAAUGGUAACGCGUCUCCCUCCUAAGGUGAAGACUGCGGGUUCGAAUCCCGUACGGAACG, the yeast fitness was 1.02.
